# Test results published in the RNAGym collection of RNA variant scans (doi:10.1126/science.aae0568).
# Fewer inactive variants are shown than the library holds.
# B1: tRNA (parent)
# chain: GUUCCGUUGGCGUAAUGGUAACGCGUCUCCCUCCUAAGGAGAAGACUGCGGGUUCGAGUCCCGUACGGAACG
# Variants of: B1
# Test: yeast fitness relative to wild type (ratio to wild type); higher = fitter; tRNA-Arg(CCU), competitive growth, 37 C, YPD
# Procedure, shortened: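 Genotype frequency changes were the basis for Darwinian fitness relative to wild type. The frequencies came from 100-nucleotide paired-end sequencing of gene amplicons from the start population and each end population of pooled yeast strains with tRNA-Arg(CCU) gene variants at the native locus. Competition ran in YPD at 37°C for 24 hours in six replicates, genotypes needed ≥ 100 starting reads, and estimates < 0.5 were set to 0.5.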
row,Variant,yeast fitness
1,GUUCCGUCGGCGUAAUGGUAACGCGUCUCGGUCCUAAGGAGAAGACUGCGGGUCCGAGUCGCGUACGGAACG [U8C C30G C31G U54C C61G],≤ 0.5
2,GUUCCGUCGGCGUAAUGGUAACGCGUCUCAUUCCUAAGGAGAAGACUGCGGGUCCGAGUCCCGUACGGAACG [U8C C30A C31U U54C],≤ 0.5
3,GUUCCGUCAGCGUAAUGGUAACGCGUCUCCCUCCUAAGGAGGAGACUGCGGGUUCGAGUCCCGUACGGAACG [U8C G9A A42G],0.514
4,GUUCCGUCGACGUAAUGGUAACGCGUCUCCCUCCAAAGGAGAAGACUGCGGGUUCGAGUCCCGUACGGAACG [U8C G10A U35A],≤ 0.5
5,GUUCCGUCGGCGUAAUGGUAACGCGUCUCCCUCCUAAGGAGAAGACUGGGGGUUCGGGUCCCGUACGGAACG [U8C C49G A57G],0.531
6,GUUCCGUCGGCAUAAUGGUAACGCGUCUCCGUCCUAAGGCGAAGCCUCCGGGUUCGAGUCCCGUACGGAACG [U8C G12A C31G A40C A45C G48C],≤ 0.5
7,GUUCCGUCGGCAUAAUGGUAACGCGUCUCCCUCCUAAGGAGAAGACUGCGGGUUCGAGUCCCGUACGGAACG [U8C G12A],0.714
8,GUUCCGUCGGCGUAAUGGUAACGCGUCUCCUUCCUAAGGAGAAGACUGCGGGUUCGAGUCCCGUACGGAACG [U8C C31U],1.07
9,GUUCCGUCAGCGGAAUGGUAACGCGUCUCCCUCCUAAGGAGAAGACUGCGGGUUCGAGUCCUGUACGGAACG [U8C G9A U13G C62U],≤ 0.5
10,GUUCCGUCGGCGUAAUGGUAACGCGUCUCCGUCCUAAGGAGAAGGCUGCGGGUUCGAGUCCGGUACGGAACG [U8C C31G A45G C62G],≤ 0.5
11,GUUCCGUCGGCAUAAUGGUAACGCGUCUCCCUCCUAAGGAGAAGACUGCGGGUUCGAGUCCCAUACGGAACG [U8C G12A G63A],≤ 0.5
12,GUUCCGUCGGCGUAAUGGUAACGCGUCUCCCUCCUAAGGAGAAGAAUGCCGGUUCGAGUCCCGUACGGAACG [U8C C46A G50C],0.567
13,GUUCCGUCGGCGUAAUGGUAACGCGUCUCGGUCCUAAGGAGAAGACUGCGGGUUUGAGUCCCGUACGGAACG [U8C C30G C31G C55U],≤ 0.5
14,GUUCCGUCGCCGUAAUGGUAACGCGUCUCCCUCCUAAGGAGGGGACUGCGGGUUUGAGUCCCGUACGGAACG [U8C G10C A42G A43G C55U],0.724
15,GUUCCGUCAGCGUAAUGGUAAUGCGUCUCACUCCUAAGGAGAAGACUGAGGGUUAGAGUCCUGUAUGGAACG [U8C G9A C22U C30A C49A C55A C62U C66U],≤ 0.5
16,GUUCCGUCCGCGUAAUGGUAACGCGUCUCCCUCCUAUAAAGAAGACUGCGGGUUCGAGUCCCGUACGGAACG [U8C G9C A37U G38A G39A],≤ 0.5
17,GUUCCGUCGGCAUAAUGGCAACGCGUCUCCCUCGUAAGGAGAAGACUGCGGGUUCGAGUCCCGUAUGGUACG [U8C G12A U19C C34G C66U A69U],≤ 0.5
18,GUUCCGUCGGCGUAAUGGUAACGCGUCUCGCUCCUAAGGAGAAGAAGGAGGAUUCGACUCCCGGGCGGAACG [U8C C30G C46A U47G C49A G52A G58C U64G A65G],≤ 0.5
19,GUUCCGUCGGCGUAAUGGUAACGCGUCUGCCUCCGAAGGAGAAGACUGCGGGUUCGAGUCUCGUACGGAACG [U8C C29G U35G C61U],≤ 0.5

row,Variant,yeast fitness
1,GUUCCGUCGGCGUAAUGGUAACGCGUCUACCUCGUGAGGCAAAGACAGCGGGUUCGAGUCCCGCACGGAACG [U8C C29A C34G A36G A40C G41A U47A U64C],≤ 0.5
2,GUUCCGUCGGCGUAAUGGUAACGCGUCUCCCUUCUAAGGAGAAGACUGCGGGUUCGAGUCCCGUACGGAUCG [U8C C33U A70U],≤ 0.5
3,GUUCCGUCGGCGUAAUGGUAACGCGUCUACCUCGUGGGGCGAAGACAGCGGGUUCGAGUCCCGCACGGAACG [U8C C29A C34G A36G A37G A40C U47A U64C],≤ 0.5
4,GUUCCGUCGGCGUAAUGGUAACGCGUCUCGCUGCUAAGGAGAAGACUGCGGGUUCGAGUCCCGUACGGAACG [U8C C30G C33G],≤ 0.5
5,GUUCCGUCGGCGUAAUGGUAACGCGUCUCCCUCGUAAGGAGAAGACUGCGGGUUCGAGUCCCGUACGGAACG [U8C C34G],0.574
6,GUUCCGUCGGCCUAAUGGUAACGCGUCUCCCGCCUAAGGAGUAGACUGCGGGUUCGAGUCCCGUACGGAACG [U8C G12C U32G A42U],≤ 0.5
7,GUUCCGUCGGCGUAAUGGUAACGCGUCUCCCUCGUAAGGAGAAGACUGCGGGUUCGACUCCUGUACGGAACG [U8C C34G G58C C62U],≤ 0.5
8,GUUCCGUCGGCGUAAUGGUAACGCGUCUCCCUCAUAAGGAGAAGACUGCGGGUUCGAGUCGCGUACGCAACG [U8C C34A C61G G68C],≤ 0.5
9,GUUCCGUCGGCGUAAUGGUAACGCGUUGCCCUGCUGAGGAGAAGACUGCGGGUUCGAGUCCCGUACGGAACG [U8C C27U U28G C33G A36G],≤ 0.5
10,GUUCCGUCGGCGUAAUGGUAACGCGUUUCCAUCCUAAGGAGAAGACUGCGGGUUAAAGUCCCGUACGGAACG [U8C C27U C31A C55A G56A],0.579
11,GUUCCGUCGGCGUAAUAGUAACGCGUCUCCCUCCUAAGGAGAAGACUGCGGGUUCGAGUCCCGUACGGAACG [U8C G17A],0.711
12,GUUCCGUCGGCGUAAUGGUAACGCGUCUCCCUCCUAAGGAGAAGACUGUGGGUUCGAGUCACGUACGGAACG [U8C C49U C61A],≤ 0.5
13,GUUCCGUCGGCGUAAUGGUAACGCGUCUGCCUCCUAGGGAGAAGACUGCGGGUUCGAGUCCCGUACCGAACG [U8C C29G A37G G67C],0.573
14,GUUCCGUCGGCGUAAUGGUAACGCGUCUACCUCCUAAGGAGAAGACUGCGGGUUCGAGUCCCGUCGGGAACG [U8C C29A A65C C66G],≤ 0.5
15,GUUCCGUCGGCGUAAUGGUAACGCGUUUCCAUCCUAAGGAGAAGACUGCGGGUUAAAGUCCCGUGCGGAACG [U8C C27U C31A C55A G56A A65G],≤ 0.5
16,GUUCCGUCGGCGUAAUGGUAACGCGUCUCCCUCCUAAGGAGAAGACUGCGGGUUCGAGUCGCGUACGGAACG [U8C C61G],0.678
17,GUUCCGUCAGCGUAAUGGUCACGCGUCUCCCUCCUAAGGAGAAGACUGCGGGUUCGAGUCCCGUACGCAACG [U8C G9A A20C G68C],0.527
18,GUUCCGUCGGCGUAAUGGUAACGCGUCUCCCUCCUAAGGAGAAGACUGCGGGUUCGAGUCACGUUCGGAACG [U8C C61A A65U],≤ 0.5
19,GUUCCGUCGGCAUAAUGGUAACGCGUCUGCCUCCUAAGGAGAAGACCGCGGGUUCGAGUCCCGUACGGAACG [U8C G12A C29G U47C],≤ 0.5
